This note sets out measurements from PubChem BioAssay.

Structures are written as SMILES. The source made the active and inactive calls.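 The calls were made as follows, unless noted: active = inhibition of the reporter signal at or above 50%; inactive = inhibition below 50%.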

A short description of assay [1]: inhibitors of TNFa-induced NFkB p65 translocation, primary screen, imaging, HUVEC, MLSMR starter and 10KST1 sets (AID 438;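 active = inhibition above 20% together with a positive visual image hit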;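 also: compound added about 3h40 before a 20 min TNFalpha stimulation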;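 as to inhibition: signal is the nuclear over cytoplasmic p65 intensity ratio per well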). As to conditions: HUVEC TNFa-induced p65 nuclear translocation; cell count: measured here: nuclei count (cytotoxicity indicator), at 2.08 µM; inhibition: at 2 µM, stronger effect = higher value, 0% TNFa-plus-vehicle, 100% no-TNFa wells.
A short description of assay [2]: reduction of polyQ htt aggregates in cells – imaging, exon1htt(103Q)mCFP cells, high-content imaging, primary screen (AID 483;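 active = visual image review flags a hit and inhibition of aggregation exceeds 20%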;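 also: compound exposure lasted 3 days before fixation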;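 as to nuclei count: percent of the per-plate median nuclei count of sample wells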). To be noted: exon1htt(103Q)mCFP cell line, aggregate imaging, at 2 µM; inhibition of aggregation: stronger effect = higher value; nuclei count: measured here: cell count, toxicity.
Assay [3] in a line: endothelial E-selectin expression blockers – imaging, HUVEC, immunofluorescence, MLSMR starter and 10KST1 sets, primary screen (AID 487;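 active = visually confirmed hit in the image check and inhibition above 20%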;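 as to inhibition: signal is fraction of cell area covered by stained E-selectin grains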;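 as to nuclei count: 100% = median nuclei count of all wells on the same plate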). To be noted: HUVEC TNFalpha-induced E-selectin immunofluorescence imaging, at 2 µM; inhibition: stronger effect = higher value; nuclei count: measured here: cell number, toxicity.
The target in assay [4] is Voltage-gated potassium channel subunit beta-2 (Rattus norvegicus) (UniProt P62483). Nature of the assay: inhibitors of rat Kvbeta2 reductase activity – biochemical, NADPH fluorescence, primary screen (AID 622;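 active = fluorescence slope higher than the sample average by over 3 SD, cut at about -0.22 in these data, passing the limit was not always enough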;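 also: slope of raw intensity against log time taken from 70 to 1610 s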). As to conditions: recombinant KvBeta, 4-cyanobenzaldehyde reduction, at 10 µM, stronger effect = higher value.
Sequence of Voltage-gated potassium channel subunit beta-2 (Rattus norvegicus) (P62483 whole entry, looked up): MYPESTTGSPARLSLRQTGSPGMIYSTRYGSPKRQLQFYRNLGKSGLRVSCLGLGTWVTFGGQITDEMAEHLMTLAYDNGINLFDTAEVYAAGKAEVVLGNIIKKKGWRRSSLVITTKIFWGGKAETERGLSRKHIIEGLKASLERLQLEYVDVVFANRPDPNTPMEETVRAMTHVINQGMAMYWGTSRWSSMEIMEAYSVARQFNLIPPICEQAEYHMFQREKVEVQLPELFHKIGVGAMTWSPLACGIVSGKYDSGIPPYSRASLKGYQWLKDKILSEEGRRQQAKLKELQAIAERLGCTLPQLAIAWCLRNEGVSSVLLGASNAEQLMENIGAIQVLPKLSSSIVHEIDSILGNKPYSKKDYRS
Assay [5] shares this target. The assay is described as follows: enhancers of rat Kvbeta2 NADPH turnover – biochemical, NADPH fluorescence, primary screen (AID 623;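 active = NADPH fluorescence slope more negative than the mean of all samples by about 3 SD, 99.7% confidence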;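 also: fluorescence intensity change per second fitted from 20 to 320 s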). As to conditions: Recombinant KvBeta, NADPH fluorescence decrease slope, 10 min; at 10 µM; stronger effect = lower value.
Assay [6] concerns the target Muscarinic acetylcholine receptor M4 (Homo sapiens) (UniProt P08173). Nature of the assay: M4-linked GIRK flux change, two-sided – cell-based, HEK293 M4/GIRK, thallium flux, BTC-AM, M4 allosteric agonist project, primary screen (AID 625;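 active = fluorescence slope after compound addition differing from the mean of all tested samples at 99.7% confidence, mostly higher but some lower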;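 also: thallium influx through GIRK channels coupled to M4 in HEK293 cells with BTC-AM dye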). As to conditions: at 10 µM, actives lie on both sides. The gist of the method:
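Material: M4/GIRK1/GIRK2 stable HEK293 cell line. Medium: pH 7.3 thallium assay buffer. Dosing: single compound concentration, 10 µM final. Schedule: 1 h dye loading, 2 min kinetic read. Measured by: kinetic fluorescence with BTC-AM dye. Read-out: post-addition slope, 15–24 s, of baseline-normalized fluorescence. Benchmarks: carbachol and DMSO controls.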

Assay [7] can be described thus: blockers of RIG-like receptor reporter activation – cell-based, Sendai virus stimulus, luciferase, 10K MLSCN set, TLR/RLR signaling modifier project, primary screen (AID 602276;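 active = inhibition at or above 50% at 10 µM; inactive = inhibition below 50%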;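 also: firefly luciferase from ISG56 promoter only with Renilla not read in this screen; 0% = Sendai virus plus DMSO and 100% = medium plus DMSO without virus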). As to conditions: HEK293 RL24 IRF3 luciferase reporter, at 10 µM, stronger effect = higher value.
Assay [8] is described as follows: TLR3 IRF3 reporter activation blockers – cell-based, poly I:C stimulus, luciferase, 10K MLSCN set, primary screen (AID 602277). As to conditions: HEK293-TLR3 RL24 IRF3 luciferase reporter, at 10 µM, stronger effect = higher value. A general note: In a reporter assay the amount or activity of a reporter protein is the signal.

Sequence of Muscarinic acetylcholine receptor M4 (Homo sapiens) (P08173 whole entry, looked up): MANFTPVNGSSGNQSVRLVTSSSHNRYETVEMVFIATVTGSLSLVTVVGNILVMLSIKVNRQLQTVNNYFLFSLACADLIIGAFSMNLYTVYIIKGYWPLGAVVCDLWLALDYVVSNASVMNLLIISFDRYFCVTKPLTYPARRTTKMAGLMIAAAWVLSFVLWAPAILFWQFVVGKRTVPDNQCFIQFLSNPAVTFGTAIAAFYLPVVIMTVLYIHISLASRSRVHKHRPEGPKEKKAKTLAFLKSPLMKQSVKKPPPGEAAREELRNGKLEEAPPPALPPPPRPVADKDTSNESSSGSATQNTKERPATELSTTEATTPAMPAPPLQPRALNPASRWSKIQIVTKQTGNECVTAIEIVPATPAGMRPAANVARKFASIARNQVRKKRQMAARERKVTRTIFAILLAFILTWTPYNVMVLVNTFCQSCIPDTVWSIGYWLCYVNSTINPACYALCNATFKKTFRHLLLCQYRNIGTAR

Turning to `CC(O)CN(Cc1cccc(Cl)c1)CC(C)O` (centres undefined), in assay [1], the cell count amounted to 473. Besides, the inhibition was 0.5% (inactive) in assay [1], 10.2% (inactive) in assay [3], 18.8% (inactive) in assay [7] and 19.5% (inactive) in assay [8]. Also, the inhibition of aggregation in assay [2] was 1.4% (inactive). Besides, the nuclei count in assay [2] turned out to be 100%; in assay [3] it was 95.1%. Further, the fluorescence slope in assay [4] was -0.431 (inactive); in assay [6], 0.00551 (inactive). For the same molecule, the NADPH fluorescence slope in assay [5] is 1.1e-05 (inactive).
As to `Cc1ccc(-c2cc(C(=O)N3CCCC3)no2)cc1`, in assay [1], the cell count was determined as 471. In addition, the inhibition in assay [1] is 7.3% (inactive); in assay [3], -1.1% (inactive); in assay [7], -46.7% (inactive); in assay [8] it was -130% (inactive). Besides, the inhibition of aggregation in assay [2] was -20.5% (inactive). Further, the nuclei count was determined as 19.5% in assay [2] and 106% in assay [3]. Besides, the results for the fluorescence slope in assay [4] and in assay [6] were -0.585 (inactive) and 0.00612 (inactive), respectively. Besides, in assay [5], the NADPH fluorescence slope is 1.3e-05 (inactive).
For `O=C(NC1CC2CCC1C2)C1COc2ccccc2O1` (centres undefined), the cell count in assay [1] was found to be 297. Also, the inhibition in assay [1] was -3.7% (inactive); in assay [3], 18.8% (inactive); in assay [7], 0.357% (inactive); in assay [8], -2.86% (inactive). The inhibition of aggregation in assay [2] is 1.9% (inactive). For the same molecule, the nuclei count is 89.3% in assay [2] and 97.5% in assay [3]. For the same molecule, the figures for the fluorescence slope in assay [4] and in assay [6] were -0.46 (inactive) and 0.00453 (inactive), respectively. In assay [5], the NADPH fluorescence slope is -3.9e-05 (inactive).
With `CCOC(=O)CSc1cn2c(n1)CCC2`, in assay [1], the cell count was 547. The inhibition in assay [1] is -10.9% (inactive); in assay [3], -25.8% (inactive); in assay [7], -11.5% (inactive); in assay [8] it was -11.4% (inactive). The inhibition of aggregation in assay [2] is 14.3% (inactive). For the same molecule, the nuclei count in assay [2] was determined as 66.8%; in assay [3] it was 89.1%. For the same molecule, the fluorescence slope in assay [4] was -0.595 (inactive); in assay [6] it was 0.00761 (inactive). For the same molecule, the NADPH fluorescence slope in assay [5] is 1.5e-05 (inactive).
`O=C(NC1CCCC1)c1c[nH]c2ccc(F)cc2c1=O`: the cell count in assay [1] was 442. Moreover, the inhibition in assay [1] is -4% (inactive); in assay [3], -16% (inactive); in assay [7] it was -2.78% (inactive); in assay [8], -20.3% (inactive). Moreover, in assay [2], the inhibition of aggregation was -14.3% (inactive). Moreover, the nuclei count in assay [2] amounted to 118%; in assay [3], 104%. In addition, the fluorescence slope in assay [4] was -0.266 (inactive); in assay [6] it was 0.00803 (inactive). Besides, the NADPH fluorescence slope in assay [5] was -1.4e-05 (inactive).
For the molecule `O=C(Cn1nc(-c2ccc(Cl)cc2)ccc1=O)NCCCN1CCN(Cc2ccccc2)CC1`, the cell count in assay [1] was determined as 518. Besides, the inhibition is 10.6% (inactive) in assay [1], -351% (inactive) in assay [3], -9.82% (inactive) in assay [7] and -23.5% (inactive) in assay [8]. Further, in assay [2], the inhibition of aggregation was -12.5% (inactive). Also, the nuclei count in assay [2] stood at 97.4%; in assay [3], 135%. The fluorescence slope in assay [4] was -0.585 (inactive); in assay [6] it was 0.00673 (inactive). Besides, in assay [5], the NADPH fluorescence slope is 3e-05 (inactive).
Consider `Cc1nnc(NC(=O)Nc2cccc(Cl)c2)s1`, for which, in assay [1], the cell count amounted to 481. Further, the inhibition in assay [1] was -9.3% (inactive); in assay [3] it was 9.5% (inactive); in assay [7] it was -25% (inactive); in assay [8], -88.8% (inactive). In assay [2], the inhibition of aggregation is -4.3% (inactive). In addition, the nuclei count in assay [2] was 66.7%; in assay [3] it was 114%. Also, the fluorescence slope in assay [4] was -0.574 (inactive); in assay [6] it was 0.00561 (inactive). In addition, the NADPH fluorescence slope in assay [5] is -1.8e-05 (inactive).
`CCOC(=O)CC(NS(=O)(=O)c1ccc(NC(C)=O)cc1)c1ccc(OCC)cc1` (centres undefined): the cell count in assay [1] is 376. The inhibition in assay [1] is 9.9% (inactive); in assay [3], -101% (inactive); in assay [7], 14% (inactive); in assay [8] it was 17.3% (inactive). Further, in assay [2], the inhibition of aggregation is -7.9% (inactive). The nuclei count in assay [2] stood at 95.7%; in assay [3], 126%. The fluorescence slope was -0.588 (inactive) in assay [4] and 0.00588 (inactive) in assay [6]. In assay [5], the NADPH fluorescence slope is 3.6e-06 (inactive).
Take `CCOC(=O)c1ccc(-c2c(C(=O)OCC)oc3cc(O)c(CC)cc3c2=O)o1`: the cell count in assay [1] came out at 676. The inhibition in assay [1] is 6.9% (inactive); in assay [3] it was -22.1% (inactive); in assay [7] it was 15.3% (inactive); in assay [8], 7.61% (inactive). Moreover, the inhibition of aggregation in assay [2] was 10.3% (inactive). Further, the figures for the nuclei count in assay [2] and in assay [3] were 104% and 100%, respectively. For the same molecule, the results for the fluorescence slope in assay [4] and in assay [6] were -0.602 (inactive) and 0.00385 (inactive), respectively. In addition, the NADPH fluorescence slope in assay [5] was -2.5e-05 (inactive).
For the molecule `CN(CCC#N)C(=O)COC(=O)c1ccc(Cl)c(S(N)(=O)=O)c1`, the cell count in assay [1] was 426. The inhibition in assay [1] was -2.2% (inactive); in assay [3] it was -96.3% (inactive); in assay [7], 16.3% (inactive); in assay [8] it was 25.4% (inactive). Further, the inhibition of aggregation in assay [2] was 17.6% (inactive). The nuclei count in assay [2] was determined as 58.5%; in assay [3], 102%. Moreover, the fluorescence slope in assay [4] was -0.539 (inactive); in assay [6] it was 0.00521 (inactive). The NADPH fluorescence slope in assay [5] was -5.1e-05 (inactive).
As to `Cn1c(=O)[nH]c(=O)c2c1nc(N1CCNCC1)n2Cc1cccc2ccccc12`, the cell count in assay [1] amounted to 387. Further, the inhibition in assay [1] is 1.1% (inactive); in assay [3] it was -83.1% (inactive); in assay [7], 13.2% (inactive); in assay [8] it was 28.8% (inactive). For the same molecule, in assay [2], the inhibition of aggregation is 13.1% (inactive). Besides, the values for the nuclei count in assay [2] and in assay [3] were 99.6% and 106%, respectively. Moreover, the fluorescence slope was -0.59 (inactive) in assay [4] and 0.00615 (inactive) in assay [6]. The NADPH fluorescence slope in assay [5] was -5.5e-05 (inactive).
Take `CCN1CCN(Cc2c(C)[nH]c3ccc(OC)cc3c2=O)CC1`: the cell count in assay [1] was 405. For the same molecule, the inhibition in assay [1] was 18.7% (inactive); in assay [3], -241% (inactive); in assay [7], 19.5% (inactive); in assay [8], 26.6% (inactive). In assay [2], the inhibition of aggregation is -19.4% (inactive). The nuclei count in assay [2] stood at 99.3%; in assay [3] it was 113%. Further, the fluorescence slope in assay [4] is -0.57 (inactive); in assay [6], 0.00708 (inactive). The NADPH fluorescence slope in assay [5] is -9e-05 (inactive).
As for `COc1ccc(OC)c(N(CC(=O)N2CCN(c3cc(Cl)ccc3C)CC2)S(C)(=O)=O)c1`, in assay [1], the cell count came out at 497. Besides, the inhibition in assay [1] was -7.3% (inactive); in assay [3], -13.6% (inactive); in assay [7] it was 17% (inactive); in assay [8], 24.6% (inactive). Besides, the inhibition of aggregation in assay [2] is 23.1% (inactive). Besides, the nuclei count in assay [2] is 61.4%; in assay [3], 105%. Further, the fluorescence slope was -0.572 (inactive) in assay [4] and 0.00582 (inactive) in assay [6]. In assay [5], the NADPH fluorescence slope was -5.2e-05 (inactive).
As for `O=C(O)CCc1ccc(-c2ccccc2)n1CC(=O)O`, the cell count in assay [1] is 355. For the same molecule, the inhibition was 2.4% (inactive) in assay [1], -36.5% (inactive) in assay [3], -9.35% (inactive) in assay [7] and -25.1% (inactive) in assay [8]. Further, in assay [2], the inhibition of aggregation was -3.7% (inactive). The figures for the nuclei count in assay [2] and in assay [3] were 112% and 114%, respectively. In addition, the figures for the fluorescence slope in assay [4] and in assay [6] were -0.564 (inactive) and 0.00623 (inactive), respectively. For the same molecule, the NADPH fluorescence slope in assay [5] was -7.8e-05 (inactive).

As usually defined, the inhibition is the relative decrease from the control value, in per cent.
